Data set [1] concerns the target T1, Proteinase-activated receptor 1 (Homo sapiens, UniProt P25116).
T1 sequence (P25116 whole entry): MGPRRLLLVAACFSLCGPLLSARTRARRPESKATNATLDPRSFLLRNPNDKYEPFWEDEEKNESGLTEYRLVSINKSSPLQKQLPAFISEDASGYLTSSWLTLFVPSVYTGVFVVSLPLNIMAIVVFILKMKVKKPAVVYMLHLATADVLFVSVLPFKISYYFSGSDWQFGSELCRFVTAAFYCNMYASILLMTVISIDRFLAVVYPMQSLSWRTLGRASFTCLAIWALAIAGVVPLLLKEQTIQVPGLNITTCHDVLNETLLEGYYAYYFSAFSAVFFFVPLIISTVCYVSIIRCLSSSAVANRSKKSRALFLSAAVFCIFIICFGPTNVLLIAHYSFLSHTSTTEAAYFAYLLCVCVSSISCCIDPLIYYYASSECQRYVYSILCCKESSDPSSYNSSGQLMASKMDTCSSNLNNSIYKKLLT
Nature of the data set: Displacement of [3H]haTRAP from PAR1 in human platelet membrane. The class given is cell membranes.

A short description of data set [2]: AUC (0-24h) in cynomolgus monkey at 1 mg/kg, po. Particulars: plasma. Type of data set: ADME, organism-based, Macaca fascicularis. Further details: time < 24 hr, dose 1 mg/kg, route oral. Put shortly: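 Cynomolgus monkeys received a single oral dose of 1 mg/kg in 20% HPβCD. Blood levels were followed at various time points afterwards.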
A short description of data set [3]: AUC (0-24h) in Sprague-Dawley rat at 300 mg/kg, po after 10 days. Type of data set: ADME, organism-based. Further details: time < 24 hr, dose 300 mg/kg, route oral. Particulars: plasma. Put shortly: (§1)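 Fed male Sprague Dawley rats, four per group, given the compound orally once daily for 10 consecutive days in 0.4% methylcellulose (100 and 300 mg/kg groups). On day 1 and day 10, plasma concentrations of parent and hydroxylated metabolites were measured at 1, 2, 4, 8, 12 and 24 h, giving AUC(0-24 h) and Cmax.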

Data set [4] can be described thus: Cmax in Sprague-Dawley rat at 300 mg/kg, po after 1 day. Type of data set: ADME, organism-based. Further details: dose 300 mg/kg, route oral. Particulars: in vivo. The method in brief:
as §1

Data set [5] can be described thus: AUC (0-6h) in rat after oral administration. Further details: time < 6 hr, route oral. The class given is ADME, organism-based. Particulars: plasma.
In data set [6] the test system is Platelet. Nature of the data set: Inhibition of haTRAP-induced platelet aggregation in cynomolgus monkey at 1 mg/kg after 6 hrs. Type of data set: functional, organism-based. Further details: dose 1 mg/kg. To be noted: Macaca fascicularis. The method in brief: (§2)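 Ex-vivo assay in cynomolgus monkeys. The compound was given orally as a single dose (1 mg/kg or 3 mg/kg in 20% HPβCD). Platelet aggregation induced by haTRAP was then measured in samples taken after dosing, at time points up to 24 h.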

Data set [7] can be described thus: AUC (0-24h) in Sprague-Dawley rat at 300 mg/kg, po after 1 day. The class given is ADME, organism-based. On the set-up: time < 24 hr, dose 300 mg/kg, route oral. Particulars: plasma. Put shortly: as §1
Data set [8] is described as follows: Cmax in Sprague-Dawley rat at 300 mg/kg, po after 10 days. Type of data set: ADME, organism-based. To be noted: in vivo. Further details: dose 300 mg/kg, route oral. The method in brief: as §1
A short description of data set [9]: Inhibition of haTRAP-induced human platelet aggregation. The class given is functional, cell-based. The method in brief:
(§3)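 Washed platelets from healthy human donors who had been aspirin-free for 7 days were preincubated with the compound for 1 h. Aggregation was then triggered by 0.3 µM haTRAP, or by ADP for the specificity test. IC50 was derived for the haTRAP response.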

Data set [10] in a line: Inhibition of thrombin-mediated activation of calcium transients in human CASMC. Type of data set: functional. The method in brief:
(§4)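 Human coronary artery smooth muscle cells were loaded with the fluorescent calcium dye Fluo-3, and intracellular calcium was read on a fluorometric imaging plate reader. Thrombin served as the agonist in the inhibition format. For the agonist check, cells were treated with the compound alone.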

Another data set deals with Cytochrome P450 2C19 (Homo sapiens, UniProt P33261). Put plainly: Inhibition of cytochrome P450 2C19 in human liver microsomes up to 10 uM. The class given is ADME, Microsome. Put shortly: (§5)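 Human liver microsomes. The compound was tested at concentrations up to 10 µM for inhibition of CYP2D6, 3A4, 2C9 and 2C19.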
Cytochrome P450 2C19, sequence (P33261 whole entry): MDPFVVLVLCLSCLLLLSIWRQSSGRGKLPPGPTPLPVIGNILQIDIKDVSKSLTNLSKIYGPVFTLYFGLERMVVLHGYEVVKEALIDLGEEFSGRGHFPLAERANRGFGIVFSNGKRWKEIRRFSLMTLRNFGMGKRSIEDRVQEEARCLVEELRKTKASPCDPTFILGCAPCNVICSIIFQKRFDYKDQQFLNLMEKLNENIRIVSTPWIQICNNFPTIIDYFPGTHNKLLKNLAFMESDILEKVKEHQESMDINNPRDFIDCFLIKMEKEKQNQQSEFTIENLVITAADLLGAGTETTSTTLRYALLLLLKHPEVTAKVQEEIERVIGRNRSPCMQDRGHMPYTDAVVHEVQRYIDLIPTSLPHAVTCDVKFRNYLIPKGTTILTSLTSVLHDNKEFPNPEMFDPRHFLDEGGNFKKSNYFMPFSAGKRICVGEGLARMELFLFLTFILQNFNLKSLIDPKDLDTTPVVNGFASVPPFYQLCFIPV
Data set [11] can be described thus: Inhibition of thrombin-stimulated [3H]thymidine incorporation in human CASMC. Type of data set: functional. The method in brief: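 Human coronary artery smooth muscle cells were stimulated with thrombin. [3H]thymidine incorporation was measured, and an apparent Ki was derived.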
The nature of data set [12]: Bioavailability in cynomolgus monkey. The class given is ADME, organism-based, Macaca fascicularis. Particulars: in vivo.
The subject of data set [13] is Platelet. Nature of the data set: Inhibition of ADP-induced human platelet aggregation. The class given is functional, cell-based. The method in brief:
as §3

In another data set the target is Cytochrome P450 2D6 (Homo sapiens, UniProt P10635). Put plainly: Inhibition of cytochrome P450 2D6 in human liver microsomes up to 10 uM. Type of data set: ADME, Microsome. The method in brief:
as §5

The next data set concerns the target Cytochrome P450 2C9 (Homo sapiens, UniProt P11712). Put plainly: Inhibition of cytochrome P450 2C9 in human liver microsomes up to 10 uM. The class given is ADME, Microsome. The method in brief: as §5
The next data set addresses Cytochrome P450 3A4 (Homo sapiens, UniProt P08684). Put plainly: Inhibition of cytochrome P450 3A4 in human liver microsomes up to 10 uM. The class given is ADME, Microsome. The method in brief: as §5
Data set [14] in a line: Oral absorption in cynomolgus monkey. To be noted: in vivo. The class given is ADME, organism-based, Macaca fascicularis.
Data set [15] is described as follows: Inhibition of haTRAP-induced platelet aggregation in cynomolgus monkey at 1 mg/kg after 24 hr. The class given is functional. Particulars: Macaca fascicularis. The method in brief:
as §2

Data set [16] deals with Platelet. Put plainly: Inhibition of haTRAP-induced platelet aggregation in cynomolgus monkey at 3 mg/kg. Further details: dose 3 mg/kg. Particulars: Macaca fascicularis. Type of data set: functional, organism-based. Put shortly:
as §2

The next data set is filed under the species Homo sapiens. Nature of the data set: Effect on elevation of calcium level in human CASMC. The class given is functional. The method in brief:
as §4

The nature of data set [17]: AUC (0-6h) in rat at 10 mg/kg, po. The class given is ADME, organism-based. On the set-up: time < 6 hr, dose 10 mg/kg, route oral. To be noted: plasma. The method in brief:
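Rat oral pharmacokinetics at 10 mg/kg dosed in 20% HPβCD. Plasma exposure was reported as AUC(0-6).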

A short description of data set [18]: Solubility of the compound. The class given is physicochemical.

Converted amounts (≈) assume the structure as drawn. The source made the active and inactive calls. The calls are words filed in the database; no cut-off is given here.

Cytochrome P450 3A4, sequence (P08684 whole entry): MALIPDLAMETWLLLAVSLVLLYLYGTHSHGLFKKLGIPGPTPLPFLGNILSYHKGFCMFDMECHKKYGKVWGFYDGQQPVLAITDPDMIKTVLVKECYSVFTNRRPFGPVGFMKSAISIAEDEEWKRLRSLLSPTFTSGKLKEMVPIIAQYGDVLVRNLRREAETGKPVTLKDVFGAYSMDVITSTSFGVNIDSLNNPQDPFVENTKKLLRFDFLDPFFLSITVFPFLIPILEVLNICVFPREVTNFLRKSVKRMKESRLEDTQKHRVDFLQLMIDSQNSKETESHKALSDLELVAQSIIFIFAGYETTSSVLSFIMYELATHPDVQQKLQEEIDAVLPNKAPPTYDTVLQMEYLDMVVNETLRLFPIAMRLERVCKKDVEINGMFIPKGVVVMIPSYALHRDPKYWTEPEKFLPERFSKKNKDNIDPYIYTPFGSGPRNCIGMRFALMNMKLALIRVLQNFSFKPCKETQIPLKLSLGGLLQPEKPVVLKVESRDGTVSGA
Cytochrome P450 2C9, sequence (P11712 whole entry): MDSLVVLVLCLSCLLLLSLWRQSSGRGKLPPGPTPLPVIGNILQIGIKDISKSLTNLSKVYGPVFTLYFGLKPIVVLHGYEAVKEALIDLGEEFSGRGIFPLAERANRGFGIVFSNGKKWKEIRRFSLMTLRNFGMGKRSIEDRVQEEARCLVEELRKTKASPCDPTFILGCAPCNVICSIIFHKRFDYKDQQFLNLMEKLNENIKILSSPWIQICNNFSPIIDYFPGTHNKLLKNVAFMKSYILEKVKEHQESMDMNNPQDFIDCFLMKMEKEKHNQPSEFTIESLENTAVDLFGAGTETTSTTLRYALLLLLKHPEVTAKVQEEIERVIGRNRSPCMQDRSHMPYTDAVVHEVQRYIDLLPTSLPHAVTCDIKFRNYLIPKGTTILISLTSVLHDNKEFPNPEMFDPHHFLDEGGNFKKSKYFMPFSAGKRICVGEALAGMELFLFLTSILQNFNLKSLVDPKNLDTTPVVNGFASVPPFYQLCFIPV
Cytochrome P450 2D6, sequence (P10635 whole entry): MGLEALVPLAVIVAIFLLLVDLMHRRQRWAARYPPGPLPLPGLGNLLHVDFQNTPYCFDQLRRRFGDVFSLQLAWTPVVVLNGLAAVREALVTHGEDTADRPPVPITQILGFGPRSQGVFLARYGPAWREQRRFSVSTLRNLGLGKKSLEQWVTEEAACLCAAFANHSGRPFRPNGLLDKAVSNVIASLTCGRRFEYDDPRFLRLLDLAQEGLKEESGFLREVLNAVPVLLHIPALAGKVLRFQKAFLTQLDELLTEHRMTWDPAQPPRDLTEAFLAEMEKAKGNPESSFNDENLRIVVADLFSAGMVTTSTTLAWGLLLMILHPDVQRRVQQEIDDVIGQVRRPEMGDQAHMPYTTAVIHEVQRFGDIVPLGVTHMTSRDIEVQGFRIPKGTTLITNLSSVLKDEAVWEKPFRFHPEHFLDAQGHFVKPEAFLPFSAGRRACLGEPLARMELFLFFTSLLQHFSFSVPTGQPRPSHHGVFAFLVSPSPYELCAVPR

For the compound `C[C@H]1OC(=O)[C@@H]2C[C@@H]3C[C@H](O)CC[C@H]3[C@H](/C=C/c3ccc(-c4cccc(Cl)c4Cl)cn3)[C@H]12`, the IC50 in data set [1] was 16.5 nM.
`C[C@H]1OC(=O)[C@@H]2C[C@@H]3C[C@@H](O)CC[C@H]3[C@H](/C=C/c3ccc(-c4cccc(C(F)(F)F)c4)cn3)[C@H]12`: the exposure AUC(0-t) at 24 h in data set [2] is 73 ng·h/mL; in data set [7], 18000 ng·h/mL. In addition, the AUC at 24 h in [3] worked out at 81000 ng·h/mL. Also, in data set [1], the IC50 is 23 nM. The Cmax came out at 11000 ng/mL in [4] and 47000 ng/mL in data set [8]. Moreover, the AUC(0-t) at 6 h in data set [5] worked out at 3150 ng·h/mL. Also, the outcome in the data set on Platelet [6] was Active.
As for `C[C@H]1OC(=O)[C@@H]2C[C@@H]3C[C@H](O)CC[C@H]3[C@H](/C=C/c3ccc(-c4cccc(C(F)(F)F)c4)cn3)[C@H]12`, the IC50 turned out to be 60 nM in data set [9] and 17 nM in data set [1]. Also, the AUC(0-t) at 24 h was determined as 3060 ng·h/mL in [2] and 93000 ng·h/mL in data set [7]. The Ki in [10] is 85 nM; in [11], 22 nM; in data set [1], 11 nM. In addition, the AUC at 24 h in data set [3] stood at 41000 ng·h/mL. Also, the Activity entry at Cytochrome P450 2C19, on Cytochrome P450 2D6, at Cytochrome P450 2C9 and on Cytochrome P450 3A4 was “Not Active” throughout. Further, the bioavailability in data set [12] amounted to 89%. The result with Platelet [13] and in the data set filed under Homo sapiens was inactive. In addition, the Cmax is 58000 ng/mL in data set [4] and 25000 ng/mL in [8]. Besides, the AUC(0-t) at 6 h in [5] is 6130 ng·h/mL. Besides, the outcome in the data set with Platelet [6] and with Platelet [16] was Active. In addition, the Fa in data set [14] stood at 92%. For the same compound, the inhibition in vivo at 1 mg/kg in data set [15] worked out at 60%.
Take `C[C@H]1OC(=O)[C@@H]2C[C@H]3[C@@H](CCC[C@H]3O)[C@H](/C=C/c3ccc(-c4cccc(C(F)(F)F)c4)cn3)[C@H]12`: the IC50 in data set [1] turned out to be 28 nM.
Same read-out and setting: in the case of `C[C@H]1OC(=O)[C@@H]2C[C@@H]3CC(F)(F)CC[C@H]3[C@H](/C=C/c3ccc(-c4ccccc4F)cn3)[C@H]12` it was 28 nM; in that of `Cc1ccc(-c2ccc(/C=C/[C@H]3[C@@H]4CC[C@@H](O)C[C@H]4C[C@H]4C(=O)O[C@H](C)[C@@H]34)nc2)cc1`, 1370 nM.
Take `Cc1cccc(-c2ccc(/C=C/[C@H]3[C@@H]4CCC(F)(F)C[C@H]4C[C@H]4C(=O)O[C@H](C)[C@@H]34)nc2)c1`: in data set [1], the IC50 was 80 nM.
Consider `C[C@H]1OC(=O)[C@@H]2C[C@@H]3CC(F)(F)CC[C@H]3[C@H](/C=C/c3ccc(-c4cccc(Cl)c4)cn3)[C@H]12`, for which the AUC(0-t) at 6 h in [17] was determined as 1200 ng·h/mL. The same compound yielded a solubility in data set [18] of 5 µM (≈ 2.29 µg/mL). Further, in data set [1], the IC50 was 12 nM.
For `C[C@H]1OC(=O)[C@@H]2C[C@@H]3CC(F)(F)CC[C@H]3[C@H](/C=C/c3ccc(-c4cccc(C(F)(F)F)c4)cn3)[C@H]12` the same measures were 1200 ng·h/mL, 5 µM (≈ 2.46 µg/mL) and 37 nM.
`C[C@H]1OC(=O)[C@@H]2C[C@@H]3CC(=O)CC[C@H]3[C@H](/C=C/c3ccc(-c4cccc(C(F)(F)F)c4)cn3)[C@H]12` registered an AUC(0-t) at 24 h in [2] of 31 ng·h/mL.
On to `C[C@H]1OC(=O)[C@@H]2C[C@@H]3C[C@H](O)CC[C@H]3[C@H](/C=C/c3ccc(-c4ccccc4F)cn3)[C@H]12`, for which, in [1], the IC50 turned out to be 72 nM.
On the same count and under the same terms, the same measure for `Cc1ccccc1-c1ccc(/C=C/[C@H]2[C@@H]3CC[C@@H](O)C[C@H]3C[C@H]3C(=O)O[C@H](C)[C@@H]23)nc1`: 70 nM.

The values above are taken from ChEMBL document CHEMBL1139225, “Metabolism-based identification of a potent thrombin receptor antagonist” (J Med Chem, 2007).
